Experimental data reported in ChEMBL document CHEMBL2375235, “Synthesis, radioiodination and in vivo screening of novel potent iodinated and fluorinated radiotracers as melanoma imaging and therapeutic probes” (Eur J Med Chem, 2013).

What was measured:
[1] = Drug uptake in tumor of C57BL/6J mouse xenografted with mouse B16F0 cells at 3.7 MBq, iv after 14 days by gamma scintigraphic imaging analysis relative to control; type: ADME, organism-based, Neoplasm; conditions: in vivo, 336 h
How it was run: (§1)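 Male C57BL/6J mice (6-8 weeks) bearing subcutaneous B16F0 tumours (3×10^5 cells in PBS, right flank, isoflurane anaesthesia); on day 14 after implant, [125I]-labelled tracer given i.v. via tail vein, 3.7 MBq/mouse, in physiological serum (some tracers in 5% ethanol/physiological serum); 3-8 animals per compound. Under i.p. ketamine (100 mg/kg)–xylazine (10 mg/kg), 10 min planar scintigrams acquired in prone position, 15% window on 35 keV peak.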

[2] = Drug uptake in tumor of C57BL/6J mouse xenografted with mouse B16F0 cells at 3.7 MBq, iv after 10 days by gamma scintigraphic imaging analysis relative to control; type: ADME, organism-based, Neoplasm; conditions: in vivo, 240 h; how it was run: as §1
[3] = Drug uptake in tumor of C57BL/6J mouse xenografted with mouse B16F0 cells at 3.7 MBq, iv after 7 days by gamma scintigraphic imaging analysis relative to control; type: ADME, organism-based, Neoplasm; conditions: in vivo, 168 h; how it was run: as §1
[4] = Drug uptake in tumor of C57BL/6J mouse xenografted with mouse B16F0 cells at 3.7 MBq, iv after 5 days by gamma scintigraphic imaging analysis relative to control; type: ADME, organism-based, Neoplasm; conditions: in vivo, 120 h; how it was run: as §1
[5] = Drug uptake in tumor of C57BL/6J mouse xenografted with mouse B16F0 cells at 3.7 MBq, iv after 72 hrs by gamma scintigraphic imaging analysis relative to control; type: ADME, organism-based, Neoplasm; conditions: in vivo; how it was run: as §1
[6] = Drug uptake in tumor of C57BL/6J mouse xenografted with mouse B16F0 cells at 3.7 MBq, iv after 24 hrs by gamma scintigraphic imaging analysis relative to control; type: ADME, organism-based, Neoplasm; conditions: in vivo; how it was run: as §1
[7] = Drug uptake in tumor of C57BL/6J mouse xenografted with mouse B16F0 cells at 3.7 MBq, iv after 6 hrs by gamma scintigraphic imaging analysis relative to control; type: ADME, organism-based, Neoplasm; conditions: in vivo; how it was run: as §1
[8] = Drug uptake in tumor of C57BL/6J mouse xenografted with mouse B16F0 cells at 3.7 MBq, iv after 3 hrs by gamma scintigraphic imaging analysis relative to control; type: ADME, organism-based, Neoplasm; conditions: in vivo; how it was run: as §1
[9] = Drug uptake in tumor of C57BL/6J mouse xenografted with mouse B16F0 cells at 3.7 MBq, iv after 1 hr by gamma scintigraphic imaging analysis relative to control; type: ADME, organism-based, Neoplasm; conditions: in vivo; how it was run: as §1
[10] = Ratio of drug uptake in tumor to muscle in C57BL/6J mouse xenografted with mouse B16F0 cells at 3.7 MBq, iv after 1 hr; conditions: in vivo
[11] = system: Mus musculus; test: Toxicity against C57BL/6J mouse xenografted with mouse B16F0 cells assessed as mortality at 3.7 MBq, iv after 2 days; type: organism-based; conditions: in vivo, 48 h
How it was run: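 Male C57BL/6J mice (6-8 weeks) were inoculated s.c. on the right flank with 3×10^5 B16F0 cells in 0.1 mL PBS under 2% isoflurane. On day 14 after implant they received the [125I]-labelled tracer i.v. via the tail vein at 3.7 MBq/mouse, in physiological serum (5% ethanol in physiological serum for non-salt forms), with 3–8 animals per compound. Survival was recorded 2 days post-injection.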

| SMILES | Drug uptake [1] [% ID/g] | Drug uptake [2] [% ID/g] | Drug uptake [3] [% ID/g] | Drug uptake [4] [% ID/g] | Drug uptake [5] [% ID/g] | Drug uptake [6] [% ID/g] | Drug uptake [7] [% ID/g] | Drug uptake [8] [% ID/g] | Drug uptake [9] [% ID/g] | Ratio [10] | Activity [11] |
| --- | --- | --- | --- | --- | --- | --- | --- | --- | --- | --- | --- |
| CCN(CC#CCF)CCNC(=O)c1cnc2cc([125I])ccc2n1.Cl | 2.2 | 4.2 | 8 | 11.6 | 14.9 | 23.5 | 23.3 | 18.3 | 12.3 | 5.76 | – |
| CCN(CCF)CCNC(=O)c1cnc2cc([125I])ccc2n1.Cl | 0.6 | 1.6 | – | 8.4 | 20 | 24.8 | 25 | 22.5 | 21.4 | – | Toxic |
| CCN(CCNC(=O)c1cnc2cc([125I])ccc2n1)CCOCCOCCOCCOCCOCCOCCOCCF | 0.3 | 0.8 | 1.5 | 2.7 | 3.8 | 6.8 | 7.2 | 7.8 | 6.8 | – | – |

Now from value to compound, other results behind:

| Drug uptake [1] [% ID/g] | Drug uptake [2] [% ID/g] | Drug uptake [3] [% ID/g] | Drug uptake [4] [% ID/g] | Drug uptake [5] [% ID/g] | Drug uptake [6] [% ID/g] | Drug uptake [7] [% ID/g] | Drug uptake [8] [% ID/g] | Drug uptake [9] [% ID/g] | Ratio [10] | SMILES | Activity [11] |
| --- | --- | --- | --- | --- | --- | --- | --- | --- | --- | --- | --- |
| 0.6 | 1.3 | 2.7 | 5.8 | 8.6 | 12.4 | 12.1 | 12.1 | 11.7 | 5.76 | CCN(CCNC(=O)c1cnc2cc([125I])ccc2n1)CCOCCOCCOCCF.Cl | – |
| 1.8 | 3.7 | 5.3 | 8.6 | 11 | 15.6 | 15.9 | 14.5 | 13 | 5.76 | CCN(CCNC(=O)c1cnc2cc([125I])ccc2n1)Cc1cn(CCF)nn1.Cl | – |
| 1.3 | 1.9 | 3.3 | 5.6 | 10 | 15 | 13.9 | 12.3 | 10.8 | 5.76 | CCN(C/C=C/CF)CCNC(=O)c1cnc2cc([125I])ccc2n1.Cl | – |
| 0.8 | 1.4 | 3 | 5.4 | 8.5 | 11.4 | 15.3 | 13.5 | 10 | – | CCN(CCCF)CCNC(=O)c1cnc2cc([125I])ccc2n1 | – |
